Reference: ChEMBL document CHEMBL1909532, “Comparative evaluation of two structurally related flavonoids, isoliquiritigenin and liquiritigenin, for their oral infection therapeutic potential” (J Nat Prod, 2011)
≈ marks a conversion by molar mass, not a printed value. One block for each molecule: values may come before it. Calls of active or inactive are those of the source. No cut-off for these calls is given here.

Experiments:
[1] = test system: U-937; experiment: Antiinflammatory activity in human U937 cells assessed as inhibition of LPS-induced TNFalpha secretion after 24 hrs by ELISA; format: functional, cell-based
Summary of the method: (§1)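 U937 monocytes differentiated with 10 ng/mL PMA for 48 h, then placed in RPMI-1% FBS. Pretreated 2 h with compound (0, 0.2, 1, 5 μg/mL), then stimulated with A. actinomycetemcomitans ATCC 29522 LPS (1 μg/mL) for 24 h. Cytokines and MMP-9 in supernatants measured by ELISA at 450 nm. Triplicates, two experiments, mean ± SD.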

[2] = target: Transcription factor Jun (Homo sapiens) (UniProt P05412); experiment: Inhibition of LPS-induced AP-1 activation in human U937 cells at 5 ug/ml after 1 hr relative to control; format: cell-based; conditions: U-937
Chain of Transcription factor Jun (Homo sapiens) (P05412 whole entry): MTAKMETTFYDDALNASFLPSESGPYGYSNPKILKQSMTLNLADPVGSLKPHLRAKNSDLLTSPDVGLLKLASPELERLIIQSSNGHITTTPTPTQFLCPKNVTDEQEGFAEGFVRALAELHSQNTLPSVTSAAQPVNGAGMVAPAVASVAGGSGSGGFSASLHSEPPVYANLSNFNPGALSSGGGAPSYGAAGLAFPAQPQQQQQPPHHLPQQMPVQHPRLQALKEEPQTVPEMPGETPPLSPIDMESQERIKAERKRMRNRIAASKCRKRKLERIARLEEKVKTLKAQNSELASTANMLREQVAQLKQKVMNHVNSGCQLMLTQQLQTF
Summary of the method: (§2)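 PMA-differentiated U937 macrophages pretreated with compound (5 μg/mL) for 1 h, then given LPS (1 μg/mL) for 1 h at 37 °C. Whole-cell extracts adjusted to 1 mg/mL protein. NF-κB p65 and AP-1 activation measured by TransAM kits; controls had no pretreatment.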

[3] = test system: U-937; experiment: Antiinflammatory activity in human U937 cells assessed as inhibition of LPS-induced CCL5 secretion at 5 ug/ml after 24 hrs by ELISA relative to control; format: functional; summary of the method: as §1
[4] = test system: Prevotella intermedia; experiment: Antibacterial activity against Prevotella intermedia ATCC 25611 by microdilution technique; format: functional
Summary of the method: (§3)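 Broth microdilution against each strain; MIC read as lowest concentration with no growth. Growth also expressed as percent of compound-free control (set to 100%). Triplicate assays, two independent experiments, mean ± SD; Student's t test, p < 0.01.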

[5] = test system: U-937; experiment: Antiinflammatory activity in human U937 cells assessed as inhibition of LPS-induced IL1-beta secretion after 24 hrs by ELISA; format: functional, cell-based; summary of the method: as §1
[6] = target: T1, Collagenase (Porphyromonas gingivalis) (UniProt P33437); experiment: Inhibition of Porphyromonas gingivalis ATCC 33277 collagenase assessed as remaining activity at 5 ug/ml after 4 hrs by fluorimetric analysis relative to control
T1 sequence (whole entry): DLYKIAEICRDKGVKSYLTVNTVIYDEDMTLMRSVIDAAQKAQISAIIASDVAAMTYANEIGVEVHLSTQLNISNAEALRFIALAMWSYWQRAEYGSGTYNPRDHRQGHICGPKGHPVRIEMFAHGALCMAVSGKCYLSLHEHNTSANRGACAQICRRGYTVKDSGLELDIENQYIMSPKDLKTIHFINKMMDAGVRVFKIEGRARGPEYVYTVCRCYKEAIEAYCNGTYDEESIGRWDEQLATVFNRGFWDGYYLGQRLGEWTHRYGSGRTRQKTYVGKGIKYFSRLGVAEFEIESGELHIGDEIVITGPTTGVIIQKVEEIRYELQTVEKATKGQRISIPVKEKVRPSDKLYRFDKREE
Summary of the method: (§4)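 Two-day P. gingivalis ATCC 33277 culture supernatant incubated with fluorescein-conjugated DQ type I collagen (stock 100 μg/mL) in TCNB buffer, compound final 0, 5, 25 or 100 μg/mL. Incubated 4 h in the dark at room temperature, then fluorescence read. Triplicates, mean ± SD.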

[7] = target: Matrix metalloproteinase-9 (Homo sapiens) (UniProt P14780); experiment: Inhibition of human MMP9 assessed as remaining activity at 5 ug/ml after 4 hrs by fluorimetric analysis relative to control
Chain of Matrix metalloproteinase-9 (Homo sapiens) (P14780 whole entry): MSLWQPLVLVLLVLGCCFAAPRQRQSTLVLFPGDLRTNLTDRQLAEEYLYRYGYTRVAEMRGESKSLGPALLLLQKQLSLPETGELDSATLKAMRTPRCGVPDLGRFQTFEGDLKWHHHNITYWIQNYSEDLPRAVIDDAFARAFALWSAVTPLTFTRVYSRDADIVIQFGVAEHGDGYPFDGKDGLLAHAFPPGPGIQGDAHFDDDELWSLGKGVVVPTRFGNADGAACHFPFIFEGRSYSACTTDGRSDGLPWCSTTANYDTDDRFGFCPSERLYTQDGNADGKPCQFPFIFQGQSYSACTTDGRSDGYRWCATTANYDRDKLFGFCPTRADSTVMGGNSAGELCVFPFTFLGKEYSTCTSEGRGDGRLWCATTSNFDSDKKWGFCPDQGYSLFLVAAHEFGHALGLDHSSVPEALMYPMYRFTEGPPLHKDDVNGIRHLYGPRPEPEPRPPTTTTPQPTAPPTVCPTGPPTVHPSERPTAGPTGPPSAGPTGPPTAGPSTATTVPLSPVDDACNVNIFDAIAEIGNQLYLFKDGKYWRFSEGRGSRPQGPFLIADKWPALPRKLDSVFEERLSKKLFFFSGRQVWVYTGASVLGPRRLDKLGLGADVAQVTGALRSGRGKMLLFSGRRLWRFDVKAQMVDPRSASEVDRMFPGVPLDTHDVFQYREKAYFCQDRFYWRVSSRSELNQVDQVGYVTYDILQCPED
Summary of the method: (§5)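 Active human recombinant MMP-9 (final 100 ng/mL) in TCNB buffer (50 mM Tris-HCl, 10 mM CaCl2, 150 mM NaCl, 0.05% Brij35, pH 7.5) with fluorescein-conjugated DQ gelatin (stock 1 mg/mL); compound final 0, 5, 25 or 100 μg/mL. Incubated 4 h at 37 °C in the dark; fluorescence at ex 490/em 520 nm.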

[8] = test system: Fusobacterium nucleatum; experiment: Antibacterial activity against Fusobacterium nucleatum ATCC 25586 at 40 ug/ml assessed as growth inhibition by microdilution technique relative to untreated control; format: functional; conditions: read-out: GI; summary of the method: as §3
[9] = test system: Fusobacterium nucleatum; experiment: Antibacterial activity against Fusobacterium nucleatum ATCC 25586 by microdilution technique; format: functional, organism-based; summary of the method: as §3
[10] = test system: U-937; experiment: Antiinflammatory activity in human U937 cells assessed as inhibition of LPS-induced IL1-beta secretion at 0.2 ug/ml after 24 hrs by ELISA relative to control; format: functional, cell-based; summary of the method: as §1
[11] = test system: Prevotella intermedia; experiment: Bactericidal activity against Prevotella intermedia ATCC 25611 at 20 ug/ml by microdilution technique; format: functional, organism-based
Summary of the method: (§6)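 MBC: aliquots from wells without visible growth spread on agar plates and incubated five days under appropriate conditions; MBC is the lowest concentration giving no colonies.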

[12] = test system: Prevotella intermedia; experiment: Antibacterial activity against Prevotella intermedia ATCC 25611 by microdilution technique in presence of 1% fetal bovine serum; format: functional, organism-based
Summary of the method: (§7)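 Broth microdilution growth assay, repeated in medium supplemented with 1% fetal bovine serum or with 10% unstimulated whole saliva.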

[13] = test system: Porphyromonas gingivalis; experiment: Antibacterial activity against Porphyromonas gingivalis ATCC 33277 by microdilution technique in presence of 1% fetal bovine serum; format: functional, organism-based; summary of the method: as §7
[14] = test system: U-937; experiment: Antiinflammatory activity in human U937 cells assessed as inhibition of LPS-induced IL6 secretion at 0.2 ug/ml after 24 hrs by ELISA relative to control; format: functional, cell-based; summary of the method: as §1
[15] = test system: Porphyromonas gingivalis; experiment: Antibacterial activity against Porphyromonas gingivalis ATCC 33277 by microdilution technique; format: functional; summary of the method: as §3
[16] = test system: U-937; experiment: Antiinflammatory activity in human U937 cells assessed as inhibition of LPS-induced IL6 secretion after 24 hrs by ELISA; format: functional, cell-based; summary of the method: as §1
[17] = test system: U-937; experiment: Antiinflammatory activity in human U937 cells assessed as inhibition of LPS-induced IL8 secretion at 5 ug/ml after 24 hrs by ELISA relative to control; format: functional; conditions: U-937, 24 h; summary of the method: as §1
[18] = target: Transcription factor p65 (Homo sapiens) (UniProt Q04206); experiment: Inhibition of LPS-induced NF-kappaB p65 activation in human U937 cells at 5 ug/ml after 1 hr relative to control; format: cell-based; conditions: U-937; summary of the method: as §2
Chain of Transcription factor p65 (Homo sapiens) (Q04206 whole entry): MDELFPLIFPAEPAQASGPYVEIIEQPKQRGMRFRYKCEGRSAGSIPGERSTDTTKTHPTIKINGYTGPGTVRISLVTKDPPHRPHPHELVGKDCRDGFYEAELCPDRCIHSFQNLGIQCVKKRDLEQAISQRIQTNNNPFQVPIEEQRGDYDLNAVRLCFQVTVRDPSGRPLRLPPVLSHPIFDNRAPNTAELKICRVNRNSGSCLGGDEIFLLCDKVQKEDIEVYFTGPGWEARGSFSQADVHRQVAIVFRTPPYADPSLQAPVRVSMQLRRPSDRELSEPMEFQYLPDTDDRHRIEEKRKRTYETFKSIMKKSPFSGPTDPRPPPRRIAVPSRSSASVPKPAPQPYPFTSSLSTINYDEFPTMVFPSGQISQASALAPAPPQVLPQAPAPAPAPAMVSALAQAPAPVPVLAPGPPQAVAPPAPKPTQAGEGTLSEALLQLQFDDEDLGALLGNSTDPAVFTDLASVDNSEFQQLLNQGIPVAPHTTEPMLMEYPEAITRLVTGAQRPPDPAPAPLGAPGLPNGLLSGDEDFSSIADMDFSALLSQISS

[19] = test system: Prevotella intermedia; experiment: Antibacterial activity against Prevotella intermedia ATCC 25611 assessed as growth inhibition at 5 ug/ml by microdilution technique relative to untreated control; format: functional; conditions: read-out: GI; summary of the method: as §3
[20] = test system: U-937; experiment: Antiinflammatory activity in human U937 cells assessed as inhibition of LPS-induced IL8 secretion after 24 hrs by ELISA; format: functional, cell-based; summary of the method: as §1
[21] = test system: U-937; experiment: Antiinflammatory activity in human U937 cells assessed as inhibition of LPS-induced CCL5 secretion after 24 hrs by ELISA; format: functional, cell-based; summary of the method: as §1
[22] = test system: Porphyromonas gingivalis; experiment: Antibacterial activity against Porphyromonas gingivalis ATCC 33277 by microdilution technique in presence of 10% unstimulated whole salive; format: functional, organism-based; summary of the method: as §7
[23] = target: Matrix metalloproteinase-9 (Homo sapiens) (UniProt P14780); experiment: Inhibition of human MMP9 assessed as remaining activity at 100 ug/ml after 4 hrs by fluorimetric analysis relative to control; summary of the method: as §5
[24] = target: T1, Collagenase (Porphyromonas gingivalis); experiment: Inhibition of Porphyromonas gingivalis ATCC 33277 collagenase assessed as remaining activity at 25 ug/ml after 4 hrs by fluorimetric analysis relative to control; summary of the method: as §4
[25] = test system: U-937; experiment: Antiinflammatory activity in human U937 cells assessed as inhibition of LPS-induced of IL6 secretion at 5 ug/ml after 24 hrs by ELISA relative to control; format: functional; summary of the method: as §1
[26] = test system: Porphyromonas gingivalis; experiment: Bactericidal activity against Porphyromonas gingivalis ATCC 33277 at 40 ug/ml by microdilution technique; format: functional, organism-based; summary of the method: as §6
[27] = test system: Prevotella intermedia; experiment: Antibacterial activity against Prevotella intermedia ATCC 25611 by microdilution technique in presence of 10% unstimulated whole salive; format: functional, organism-based; summary of the method: as §7
[28] = test system: U-937; experiment: Antiinflammatory activity in human U937 cells assessed as inhibition of LPS-induced TNFalpha secretion at 5 ug/ml after 24 hrs by ELISA relative to control; format: functional; conditions: U-937, 24 h; summary of the method: as §1
[29] = target: Matrix metalloproteinase-9 (Homo sapiens) (UniProt P14780); experiment: Inhibition of human MMP9 assessed as remaining activity at 25 ug/ml after 4 hrs by fluorimetric analysis relative to control; summary of the method: as §5
[30] = test system: U-937; experiment: Antiinflammatory activity in human U937 cells assessed as inhibition of LPS-induced MMP9 secretion at 5 ug/ml after 24 hrs by ELISA relative to control; format: functional; conditions: U-937, 24 h; summary of the method: as §1
[31] = test system: U-937; experiment: Cytotoxicity against human U937 cells assessed as loss of cell viability by MTT assay; format: cell-based
Summary of the method: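 PMA-differentiated U937 macrophages exposed to LPS or compound (up to 5 μg/mL) under the 24 h stimulation protocol; viability checked by MTT assay.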

[32] = target: T1, Collagenase (Porphyromonas gingivalis); experiment: Inhibition of Porphyromonas gingivalis ATCC 33277 collagenase assessed as remaining activity at 100 ug/ml after 4 hrs by fluorimetric analysis relative to control; summary of the method: as §4
[33] = test system: Fusobacterium nucleatum; experiment: Antibacterial activity against Fusobacterium nucleatum ATCC 25586 by microdilution technique in presence of 10% unstimulated whole salive; format: functional, organism-based; summary of the method: as §7
[34] = test system: Fusobacterium nucleatum; experiment: Antibacterial activity against Fusobacterium nucleatum ATCC 25586 by microdilution technique in presence of 1% fetal bovine serum; format: functional, organism-based; summary of the method: as §7
[35] = target: T1, Collagenase (Porphyromonas gingivalis); experiment: Inhibition of Porphyromonas gingivalis ATCC 33277 collagenase assessed at 100 ug/ml after 4 hrs by fluorimetric analysis relative to control; summary of the method: as §4
[36] = test system: U-937; experiment: Antiinflammatory activity in human U937 cells assessed as inhibition of LPS-induced IL1-beta secretion at 5 ug/ml after 24 hrs by ELISA relative to control; format: functional; summary of the method: as §1
[37] = test system: Prevotella intermedia; experiment: Antibacterial activity against Prevotella intermedia ATCC 25611 at 40 ug/ml assessed as growth inhibition by microdilution technique relative to untreated control; format: functional; conditions: read-out: GI; summary of the method: as §3

inhibition [2]: Active | MIC [4]: 10 µg/mL (≈ 39 µM) | Activity [6]: 82% | Activity [7]: 97% | MIC [15]: 40 µg/mL (≈ 156 µM) | inhibition [18]: Active | Activity [23]: 67% | Activity [24]: 78% | Activity [29]: 91% | Activity [32]: 48% | inhibition [35]: 52%
Compound: O=C(/C=C/c1ccc(O)cc1)c1ccc(O)cc1O [ISOLIQUIRITIGENIN]
inhibition [1]: Dose-dependent effect | inhibition [3]: Active | Activity [4]: Dose-dependent effect | inhibition [5]: Dose-dependent effect | inhibition of growth at 40 µg/mL [8]: 70% | Activity [9]: Dose-dependent effect | inhibition [10]: Active | inhibition [11]: Active | Activity [12]: Active | Activity [13]: Active | inhibition [14]: Active | Activity [15]: Dose-dependent effect | inhibition [16]: Dose-dependent effect | inhibition at 5 µg/mL [17]: 34% | inhibition of growth at 5 µg/mL [19]: 58% | inhibition [20]: Dose-dependent effect | inhibition [21]: Dose-dependent effect | Activity [22]: Active | inhibition [25]: Active | inhibition [26]: inactive | Activity [27]: Active | inhibition at 5 µg/mL [28]: 87% | inhibition at 5 µg/mL [30]: 89% | Activity [31]: Non-toxic | Activity [33]: Active | Activity [34]: Active | inhibition [36]: Active

inhibition [2]: 20% | Activity [6]: 83% | Activity [7]: 95% | inhibition [18]: 39% | Activity [23]: 87% | Activity [24]: 82% | Activity [29]: 95% | Activity [32]: 79% | inhibition [35]: 21%
Compound: O=C1C[C@@H](c2ccc(O)cc2)Oc2cc(O)ccc21 [LIQUIRTIGENIN]
inhibition at 5 µg/mL ([3]; U-937, 24 h): 24% | Activity [12]: Active | inhibition at 5 µg/mL [17]: 11% | inhibition of growth at 40 µg/mL [37]: 85% | inhibition at 5 µg/mL ([25]; U-937, 24 h): 23% | Activity [27]: Active | inhibition at 5 µg/mL [28]: 17% | inhibition at 5 µg/mL [30]: 24% | Activity [31]: Non-toxic | inhibition at 5 µg/mL ([36]; U-937, 24 h): 34%
